Measured values taken from ChEMBL document CHEMBL4049456, “Identification of 4-(Aminomethyl)-6-(trifluoromethyl)-2-(phenoxy)pyridine Derivatives as Potent, Selective, and Orally Efficacious Inhibitors of the Copper-Dependent Amine Oxidase, Lysyl Oxidase-Like 2 (LOXL2)” (J Med Chem, 2017).

How the values were obtained:
[1] = molecular target: T1, Lysyl oxidase homolog 2 (Homo sapiens, UniProt Q9Y4K0); assay: Inhibition of human LOXL2 expressed in CHO cells assessed as reduction of H2O2 production from oxidative deamination of DAP preincubated for 2 hrs followed by substrate addition measured every 2 mins for 1 hr by amplex red reagent-based fluorescence assay; format: cell-based
T1 sequence (Q9Y4K0 whole entry): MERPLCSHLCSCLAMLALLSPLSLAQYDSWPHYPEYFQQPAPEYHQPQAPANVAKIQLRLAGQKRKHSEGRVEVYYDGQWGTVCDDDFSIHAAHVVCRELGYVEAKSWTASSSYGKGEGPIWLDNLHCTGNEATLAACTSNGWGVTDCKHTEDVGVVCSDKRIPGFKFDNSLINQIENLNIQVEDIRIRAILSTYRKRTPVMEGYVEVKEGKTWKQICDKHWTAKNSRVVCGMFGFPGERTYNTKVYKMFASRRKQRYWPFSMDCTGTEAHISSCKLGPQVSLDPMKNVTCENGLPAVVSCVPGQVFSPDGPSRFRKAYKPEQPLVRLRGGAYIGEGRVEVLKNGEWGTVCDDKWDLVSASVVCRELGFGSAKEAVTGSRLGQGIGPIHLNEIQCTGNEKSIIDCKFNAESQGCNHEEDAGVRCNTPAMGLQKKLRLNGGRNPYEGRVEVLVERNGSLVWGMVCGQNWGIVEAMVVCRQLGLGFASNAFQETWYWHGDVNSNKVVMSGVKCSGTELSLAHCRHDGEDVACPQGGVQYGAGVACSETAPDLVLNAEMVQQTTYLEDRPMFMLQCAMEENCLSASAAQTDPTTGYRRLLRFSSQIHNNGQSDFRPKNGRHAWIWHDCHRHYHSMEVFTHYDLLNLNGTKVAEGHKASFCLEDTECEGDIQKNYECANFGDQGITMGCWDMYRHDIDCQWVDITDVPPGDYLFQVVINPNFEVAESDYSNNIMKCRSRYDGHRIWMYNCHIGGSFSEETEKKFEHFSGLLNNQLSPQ

[2] = molecular target: T1, Lysyl oxidase homolog 2; assay: Inhibition of recombinant human LOXL2 expressed in human whole blood assessed as reduction of H2O2 production from oxidative deamination of DAP preincubated for 2 hrs followed by substrate addition measured every 2 mins for 1 hr by amplex red reagent-based fluorescence assay
[3] = molecular target: T1, Lysyl oxidase homolog 2; assay: Inhibition of human LOXL2 expressed in CHO cells assessed as reduction of H2O2 production from oxidative deamination of DAP preincubated for 2 hrs followed by substrate addition in presence of 0.1% BSA measured every 2 mins for 1 hr by amplex red reagent-based fluorescence assay; format: cell-based
[4] = molecular target: T2, Lysyl oxidase homolog 2 (Homo sapiens) (UniProt Q9Y4K0); assay: Irreversible inhibition of human LOXL2 assessed as catalytic activity preincubated for 2 hrs followed by substrate addition measured every 2 mins for 1 hr by amplex red reagent-based fluorescence assay relative to control; parameters: concentration or dose not given beside the values
T2 sequence (whole entry): T1 sequence (Q9Y4K0 whole entry)

[5] = molecular target: T2, Lysyl oxidase homolog 2 (Homo sapiens); assay: Irreversible inhibition of human LOXL2 assessed as reduction of H2O2 production from oxidative deamination of DAP at 1000 times IC50 preincubated for 2 hrs followed by compound washout and subsequent incubation for 2 hrs prior to substrate addition measured every 2 mins for 40 mins by amplex red reagent-based fluorescence assay relative to control
How it was run: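 Wells were washed repeatedly with PBS and equilibrated for 2 h. Recovered activity was then compared with nonwashed controls.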

[6] = Cmax in C57BL/6 mouse plasma at 30 mg/kg, po by LC-MS/MS analysis; format: ADME, organism-based; parameters: dose 30 mg/kg, route oral
How it was run: (§1)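 Normal C57BL/6 mice, n = 3 per time point, received a single oral 30 mg/kg dose formulated in 0.5% methylcellulose.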

[7] = Cmax in C57BL/6 mouse lung at 30 mg/kg, po by LC-MS/MS analysis; format: ADME, organism-based; parameters: dose 30 mg/kg, route oral; how it was run: as §1
[8] = Protein binding in human plasma; format: ADME, cell-free; settings: read-out: PPB (converted)

| Compound | IC50 [1] [nM] | IC50 [2] [nM] | IC50 [3] [nM] | inhibition [4] [%] | inhibition [5] [%] | Cmax [6] [nM] | Cmax [7] [nM] | fraction unbound [8] |
| --- | --- | --- | --- | --- | --- | --- | --- | --- |
| NCc1ccnc(Cl)c1 |  |  |  | 93 | 32 |  |  |  |
| NCc1cc(Oc2cccc(Oc3ccccc3)c2)nc(C(F)(F)F)c1 | 67 | 23000 | 270 |  |  |  |  |  |
| NCc1ccnc(Oc2cccc(C(=O)NCc3cc4ccccc4s3)c2)c1 | 79 | 1700 | 110 |  |  |  |  |  |
| NCc1ccnc(Oc2cccc(C(=O)Nc3ccc(C(=O)O)cc3)c2)c1 | 81 | 1400 | 300 |  |  |  |  |  |
| N=C(N)c1cccc(CNC(=O)c2cccc(Oc3cc(CN)ccn3)c2)c1 | 180 | 5200 | 650 |  |  |  |  |  |
| Cl.NCc1cc(Oc2cccc(C(=O)N3CC[C@@H](O)C3)c2)nc(C(F)(F)F)c1 | 110 | 910 | 150 | 95 | 75 | 5130 | 9130 |  |
| Cl.NCc1cc(Oc2cccc(C(=O)NC[C@@H](O)CO)c2)nc(C(F)(F)F)c1 | 77 | 550 | 88 | 96 | 77 | 2770 | 1920 |  |
| NCc1ccnc(Oc2cccc(C(=O)N3CCc4ccccc4C3)c2)c1 | 120 | 7900 | 370 |  |  |  |  |  |
| NCc1cc(O[C@H]2CCCN(C(=O)Nc3ccccc3)C2)nc(C(F)(F)F)c1 | 130 | 2000 | 160 |  |  | 1900 | 30000 |  |
| NCc1ccnc(OC2CCCCC2)c1 | 850 | 29000 | 1800 |  |  |  |  |  |
| COCCNC(=O)c1ccc(Oc2cc(CN)ccn2)cc1 | 500 | 30000 | 1500 |  |  |  |  |  |
| NCc1cc(O[C@@H]2CCCN(C(=O)Nc3ccccc3)C2)nc(C(F)(F)F)c1 | 570 | 40000 | 620 |  |  |  |  |  |
| NCc1ccnc(Oc2cccc(C(=O)NCc3ccccc3)c2)c1 | 62 | 1400 | 110 |  |  |  |  |  |
| COCCNC(=O)c1cccc(Oc2cc(CN)ccn2)c1 | 160 | 2900 | 290 |  |  |  |  |  |
| CONC(=O)c1cccc(Oc2cc(CN)cc(C(F)(F)F)n2)c1.Cl | 96 | 840 | 140 |  |  | 630 | 8780 |  |
| NCc1ccnc(Oc2ccc(C(=O)Nc3ccccc3)cc2)c1 | 270 | 39000 | 750 |  |  |  |  |  |

Further molecules by falling IC50 [1], results first:

| IC50 [1] [nM] | IC50 [2] [nM] | IC50 [3] [nM] | inhibition [4] [%] | inhibition [5] [%] | Cmax [6] [nM] | Cmax [7] [nM] | fraction unbound [8] | Compound |
| --- | --- | --- | --- | --- | --- | --- | --- | --- |
| 58 | 690 | 100 |  |  | 670 | 1230 |  | Cl.Cl.NCc1cc(Oc2cccc(C(=O)N3CC[C@@H](N)C3)c2)nc(C(F)(F)F)c1 |
| 56 | 1300 | 130 |  |  |  |  |  | NCc1ccnc(Oc2cccc(C(=O)Nc3ccccc3)c2)c1 |
| 53 | 1800 | 160 |  |  |  |  |  | COc1ccc(NC(=O)c2cccc(Oc3cc(CN)ccn3)c2)cc1 |
| 50 | 1600 | 130 |  |  |  |  |  | NCc1ccnc(Oc2cccc(C(=O)Nc3ccc(F)cc3)c2)c1 |
| 43 | 280 | 80 | 97 | 77 | 1990 | 3460 |  | Cl.NCc1cc(Oc2cccc(C(=O)NCCn3cnnn3)c2)nc(C(F)(F)F)c1 |
| 42 | 2900 | 62 | 98 | 88 | 860 | 10300 | 0.04 | Cl.NCc1cc(Oc2cccc(C(=O)Nc3ccccc3)c2)nc(C(F)(F)F)c1 |
| 35 | 310 | 62 | 97 | 75 | 1040 | 540 |  | Cl.NCc1cc(Oc2cccc(C(=O)NCCS(N)(=O)=O)c2)nc(C(F)(F)F)c1 |
| 34 | 9900 | 100 |  |  |  |  |  | NCc1cc(Oc2cccc(C(=O)NCc3cc4ccccc4s3)c2)nc(C(F)(F)F)c1 |
